Activity calls are given as the source filed them. The calls are words filed in the database; no cut-off is given here.
Experiments:
[1] = tested on: Nucleic Acid; experiment: Binding affinity to human telomeric G4 DNA of sequence 5'-FAM-d(GGG[TTAGGG]3)-TAMRA-3' assessed as change in melting temperature by FRET DNA melting assay; type: nucleic-acid assay
[2] = tested on: Nucleic Acid; experiment: Binding affinity to human Duplex DNA of sequence 5'-FAM-dTATAGCTATA-HEG-TATAGCTATA-TAMRA-3' assessed as change in melting temperature by FRET DNA melting assay; type: nucleic-acid assay
[3] = tested on: A549; experiment: Cytotoxicity against human A549 cell after 72 hrs by SRB assay; type: functional, cell-based; conditions: A549, 72 h
[4] = tested on: IMR-90 (Homo sapiens); experiment: Cytotoxicity against human IMR90 cell after 72 hrs by SRB assay; conditions: IMR-90, 72 h
[5] = tested on: MCF7 (Homo sapiens); experiment: Cytotoxicity against human MCF7 cell after 72 hrs by SRB assay; conditions: MCF7, 72 h
[6] = tested on: MCF7; experiment: Cytotoxic activity in human MCF7 cell assessed by number of scenescence cell at 5 uM after 4 weeks; type: functional
Method in brief: (§1)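 Long-term MCF7 or A549 cultures were dosed at the start and then re-dosed three times weekly. At each re-dose the medium was discarded, cells were PBS-washed, and fresh medium plus compound was added. For staining, 1 × 10^5 cells per well were plated in medium with compound. After 24 h they were stained for senescence-associated β-galactosidase, and blue cells were counted by microscopy.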

[7] = tested on: MCF7; experiment: Cytotoxic activity in human MCF7 cell assessed by number of scenescence cell at 5 uM after 5 weeks; type: functional; method in brief: as §1
[8] = tested on: MCF7; experiment: Cytotoxic activity in human MCF7 cell assessed by number of scenescence cell at 15 uM after 4 weeks; type: functional; method in brief: as §1
[9] = tested on: MCF7; experiment: Cytotoxic activity in human MCF7 cell assessed by number of scenescence cell at 15 uM after 5 weeks; type: functional; method in brief: as §1
[10] = tested on: Nucleic Acid; experiment: Telomere shortening in DNA assessed by measuring telomere length after 6 weeks; type: nucleic-acid assay
[11] = biological target: Telomerase reverse transcriptase (Homo sapiens) (UniProt O14746); experiment: Inhibition of Telomerase by TRAP-LIG assay
Sequence of Telomerase reverse transcriptase (Homo sapiens) (O14746 whole entry): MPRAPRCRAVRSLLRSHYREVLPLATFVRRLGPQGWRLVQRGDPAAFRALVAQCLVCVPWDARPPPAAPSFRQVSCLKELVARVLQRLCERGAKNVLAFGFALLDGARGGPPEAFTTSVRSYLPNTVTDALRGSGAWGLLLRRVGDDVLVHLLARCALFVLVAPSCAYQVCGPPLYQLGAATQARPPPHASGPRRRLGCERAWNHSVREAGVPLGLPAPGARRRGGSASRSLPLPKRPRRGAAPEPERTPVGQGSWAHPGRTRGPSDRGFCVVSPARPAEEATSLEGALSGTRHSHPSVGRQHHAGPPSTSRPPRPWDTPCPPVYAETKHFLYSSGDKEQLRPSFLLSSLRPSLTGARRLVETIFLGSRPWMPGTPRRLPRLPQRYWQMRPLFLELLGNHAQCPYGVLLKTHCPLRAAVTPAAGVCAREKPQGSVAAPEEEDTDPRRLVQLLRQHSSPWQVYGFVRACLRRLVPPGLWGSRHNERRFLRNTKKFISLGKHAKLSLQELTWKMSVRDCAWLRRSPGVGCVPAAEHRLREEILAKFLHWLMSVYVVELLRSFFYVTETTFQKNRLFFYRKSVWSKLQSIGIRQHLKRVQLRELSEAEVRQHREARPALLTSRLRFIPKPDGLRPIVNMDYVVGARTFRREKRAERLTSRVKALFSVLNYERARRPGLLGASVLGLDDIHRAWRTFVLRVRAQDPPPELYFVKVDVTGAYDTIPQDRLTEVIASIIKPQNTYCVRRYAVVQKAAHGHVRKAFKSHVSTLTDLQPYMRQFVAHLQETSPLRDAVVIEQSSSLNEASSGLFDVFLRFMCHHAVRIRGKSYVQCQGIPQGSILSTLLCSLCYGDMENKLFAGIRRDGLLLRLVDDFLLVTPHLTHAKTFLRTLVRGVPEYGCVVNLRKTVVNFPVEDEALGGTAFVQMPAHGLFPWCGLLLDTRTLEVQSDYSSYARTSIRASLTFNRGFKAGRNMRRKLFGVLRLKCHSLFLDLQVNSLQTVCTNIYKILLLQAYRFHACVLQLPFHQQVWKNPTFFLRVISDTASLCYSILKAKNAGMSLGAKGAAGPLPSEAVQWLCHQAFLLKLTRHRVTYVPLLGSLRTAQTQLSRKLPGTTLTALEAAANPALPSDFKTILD

[12] = Cytotoxicity against human IMR90 cell after 72 hrs by SRB assay; type: cell-based; conditions: IMR-90, 72 h
[13] = tested on: MCF7; experiment: Cytotoxicity against human MCF7 cell after 72 hrs by SRB assay; type: functional, cell-based; conditions: MCF7, 72 h
[14] = tested on: MCF7; experiment: Cytotoxicity against human MCF7 by SRB assay; type: functional, cell-based
[15] = tested on: MCF7; experiment: Cytotoxic activity in human MCF7 cell assessed as number of scenescence cell at 10 uM after 1 week; type: functional; method in brief: as §1
[16] = tested on: MCF7; experiment: Cytotoxic activity in human MCF7 cell assessed as number of scenescence cell at 10 uM after 3 weeks; type: functional; method in brief: as §1
[17] = tested on: MCF7; experiment: Cytotoxic activity in human MCF7 cell assessed as number of scenescence cell at 10 uM after 4 weeks; type: functional; method in brief: as §1
[18] = tested on: MCF7; experiment: Cytotoxic activity in human MCF7 cell assessed as number of scenescence cell at 10 uM after 5 weeks; type: functional; method in brief: as §1
[19] = tested on: MCF7; experiment: Cytotoxic activity in human MCF7 cell assessed by number of scenescence cell at 25 uM after 1 week; type: functional; method in brief: as §1
[20] = tested on: MCF7; experiment: Cytotoxic activity in human MCF7 cell assessed by number of scenescence cell at 25 uM after 3 weeks; type: functional; method in brief: as §1
[21] = tested on: MCF7; experiment: Cytotoxic activity in human MCF7 cell assessed by number of scenescence cell at 35 uM after 1 week; type: functional; method in brief: as §1
[22] = tested on: A549; experiment: Cytotoxic activity in human A549 cell assessed by number of scenescence cell at 10 uM after 1 weeks; type: functional; method in brief: as §1
[23] = tested on: A549; experiment: Cytotoxic activity in human A549 cell assessed by number of scenescence cell at 10 uM after 3 weeks; type: functional; method in brief: as §1
[24] = tested on: A549; experiment: Cytotoxic activity in human A549 cell assessed by number of scenescence cell at 10 uM after 4 weeks; type: functional; method in brief: as §1
[25] = tested on: A549; experiment: Cytotoxic activity in human A549 cell assessed by number of scenescence cell at 10 uM after 5 weeks; type: functional; method in brief: as §1
[26] = tested on: A549; experiment: Cytotoxic activity in human A549 cell assessed by number of scenescence cell at 25 uM after 1 week; type: functional; method in brief: as §1
[27] = tested on: A549; experiment: Cytotoxic activity in human A549 cell assessed by number of scenescence cell at 25 uM after 3 weeks; type: functional; method in brief: as §1
[28] = tested on: A549; experiment: Cytotoxic activity in human A549 cell assessed by number of scenescence cell at 25 uM after 4 weeks; type: functional; method in brief: as §1
[29] = tested on: A549; experiment: Cytotoxic activity in human A549 cell assessed by number of scenescence cell at 25 uM after 5 weeks; type: functional; method in brief: as §1
[30] = tested on: A549; experiment: Cytotoxic activity in human A549 cell assessed by number of scenescence cell at 35 uM after 1 week; type: functional; method in brief: as §1
[31] = tested on: A549; experiment: Cytotoxic activity in human A549 cell assessed by number of scenescence cell at 35 uM after 3 weeks; type: functional; method in brief: as §1
[32] = tested on: A549; experiment: Cytotoxic activity in human A549 cell assessed by number of scenescence cell at 35 uM after 4 weeks; type: functional; method in brief: as §1
[33] = tested on: A549; experiment: Cytotoxic activity in human A549 cell assessed by number of scenescence cell at 35 uM after 5 weeks; type: functional; method in brief: as §1
[34] = tested on: MCF7 (Homo sapiens); experiment: Cytotoxicity against human MCF7 at 10 uM by assessed as population doublings SRB assay

Compound: O=C(CCNC1CCCCC1)Nc1ccc(NC(=O)c2cccc3c(=O)c4cccc(C(=O)Nc5ccc(NC(=O)CCNC6CCCCC6)cc5)c4[nH]c23)cc1
- ΔTm [1]: 24.5 °C
- ΔTm [2]: 0 °C
- IC50 [3]: 31 µM
- IC50 [4]: > 100 µM

Compound: O=C(Nc1ccc(NCCCN2CCOCC2)cc1)c1cccc2c(=O)c3cccc(C(=O)Nc4ccc(NCCCN5CCOCC5)cc4)c3[nH]c12
- ΔTm [1]: 20 °C
- ΔTm [2]: 0 °C
- IC50 [3]: > 100 µM
- IC50 [5]: > 100 µM
- IC50 [4]: > 100 µM

Compound: O=C(CCC(=O)N1CCCC1)Nc1ccc(NC(=O)c2cccc3c(=O)c4cccc(C(=O)Nc5ccc(NC(=O)CCC(=O)N6CCCC6)cc5)c4[nH]c23)cc1
- ΔTm [1]: 0 °C
- ΔTm [2]: 0 °C
- IC50 [3]: 27 µM
- IC50 [4]: > 100 µM

Compound: CN(C)CCC(=O)Nc1ccc(NC(=O)c2cccc3c(=O)c4cccc(C(=O)Nc5ccc(NC(=O)CCN(C)C)cc5)c4[nH]c23)cc1
- ΔTm [1]: 32 °C
- ΔTm [2]: 2.5 °C
- IC50 [3]: 15 µM
- Activity [6]: 2%
- Activity [7]: 2%
- Activity [8]: 0%
- Activity [9]: 5%
- Activity [10]: inactive
- Activity [11]: inactive
- IC50 [4]: > 100 µM

Compound: CN(C)CCCNC(=O)c1cccc2c(=O)c3cccc(C(=O)NCCCN(C)C)c3[nH]c12
- ΔTm [1]: 7 °C
- ΔTm [2]: 1 °C
- IC50 [3]: 62 µM
- IC50 [4]: > 100 µM

Compound: O=C(CCn1ccnc1)Nc1ccc(NC(=O)c2cccc3c(=O)c4cccc(C(=O)Nc5ccc(NC(=O)CCn6ccnc6)cc5)c4[nH]c23)cc1
- ΔTm [1]: 15 °C
- ΔTm [2]: 0.5 °C
- IC50 [3]: 19 µM
- IC50 [4]: > 100 µM

Compound: CN1CCN(CCCNc2ccc(NC(=O)c3cccc4c(=O)c5cccc(C(=O)Nc6ccc(NCCCN7CCN(C)CC7)cc6)c5[nH]c34)cc2)CC1
- ΔTm [1]: 28 °C
- ΔTm [2]: 1.5 °C
- IC50 [3]: > 100 µM
- IC50 [4]: > 100 µM

Compound: O=C(CN1CCCC1)Nc1ccc(NC(=O)c2cccc3c(=O)c4cccc(C(=O)Nc5ccc(NC(=O)CN6CCCC6)cc5)c4[nH]c23)cc1
- ΔTm [1]: 25.5 °C
- ΔTm [2]: 0.5 °C
- IC50 [3]: > 100 µM
- IC50 [4]: > 100 µM

Compound: O=C(CCN1CCOCC1)Nc1ccc(NC(=O)c2cccc3c(=O)c4cccc(C(=O)Nc5ccc(NC(=O)CCN6CCOCC6)cc5)c4[nH]c23)cc1
- ΔTm [1]: 19 °C
- ΔTm [2]: 0 °C
- IC50 [3]: > 100 µM
- IC50 [5]: > 100 µM
- IC50 [4]: > 100 µM

Compound: O=C(CCN1CCCC1)Nc1ccc(NC(=O)c2cccc3c(=O)c4ccccc4[nH]c23)cc1
- ΔTm [1]: 11 °C
- ΔTm [2]: 0.5 °C
- IC50 [3]: 16 µM
- IC50 [5]: 9 µM
- IC50 [4]: 7.5 µM

Compound: CN1CCN(CCC(=O)Nc2ccc(NC(=O)c3cccc4c(=O)c5cccc(C(=O)Nc6ccc(NC(=O)CCN7CCN(C)CC7)cc6)c5[nH]c34)cc2)CC1
- ΔTm [1]: 31 °C
- ΔTm [2]: 1.5 °C
- IC50 [3]: > 100 µM
- IC50 [4]: > 100 µM

Compound: O=C(CCCN1CCCC1)Nc1ccc(NC(=O)c2cccc3c(=O)c4cccc(C(=O)Nc5ccc(NC(=O)CCCN6CCCC6)cc5)c4[nH]c23)cc1
- ΔTm [1]: 15 °C
- ΔTm [2]: 0 °C
- IC50 [3]: 8 µM
- IC50 [4]: > 100 µM

Compound: O=C(CCN1CCCC1)Nc1ccc(NC(=O)c2cccc3c(=O)c4cccc(C(=O)Nc5ccc(NC(=O)CCN6CCCC6)cc5)c4[nH]c23)cc1
- ΔTm [1]: 34 °C
- ΔTm [2]: 2.5 °C
- IC50 [3]: 16 µM
- IC50 [4]: > 100 µM

Compound: O=C(Nc1ccc(NCCCN2CCCC2)cc1)c1cccc2c(=O)c3cccc(C(=O)Nc4ccc(NCCCN5CCCC5)cc4)c3[nH]c12
- ΔTm [1]: 33 °C
- ΔTm [2]: 2.5 °C
- IC50 [3]: 66 µM
- IC50 [4]: > 100 µM

Compound: Cn1cc(NC(=O)c2cccc3c(=O)c4cccc(C(=O)Nc5cc(C(=O)NCCCN6CCCC6)n(C)c5)c4[nH]c23)cc1C(=O)NCCCN1CCCC1
- ΔTm [1]: 15 °C
- ΔTm [2]: 0 °C
- IC50 [3]: 21 µM
- IC50 [4]: > 100 µM

Compound: CN(C)CCCNc1ccc(NC(=O)c2cccc3c(=O)c4cccc(C(=O)Nc5ccc(NCCCN(C)C)cc5)c4[nH]c23)cc1
- ΔTm [1]: 31 °C
- ΔTm [2]: 2.5 °C
- IC50 [3]: > 100 µM
- IC50 [4]: > 100 µM

Compound: O=C(CCCCN1CCCC1)Nc1ccc(NC(=O)c2cccc3c(=O)c4cccc(C(=O)Nc5ccc(NC(=O)CCCCN6CCCC6)cc5)c4[nH]c23)cc1
- ΔTm [1]: 22.5 °C
- ΔTm [2]: 0.75 °C
- IC50 [12]: 2 µM
- IC50 [3]: 43 µM
- IC50 [13]: > 100 µM

Compound: O=C(CCN1CCCC1)Nc1cccc(NC(=O)c2cccc3c(=O)c4cccc(C(=O)Nc5cccc(NC(=O)CCN6CCCC6)c5)c4[nH]c23)c1
- ΔTm [1]: 29 °C
- ΔTm [2]: 3 °C
- IC50 [3]: > 100 µM
- IC50 [14]: 84 µM
- Activity [15]: 2%
- Activity [16]: 3%
- Activity [17]: 0%
- Activity [18]: 1%
- Activity [19]: 3%
- Activity [20]: 25%
- Activity [21]: 12%
- Activity [22]: 0%
- Activity [23]: 12%
- Activity [24]: 0%
- Activity [25]: 0%
- Activity [26]: 9%
- Activity [27]: 21%
- Activity [28]: 0%
- Activity [29]: 0%
- Activity [30]: 8%
- Activity [31]: 30%
- Activity [32]: 0%
- Activity [33]: 0%
- Activity [10]: inactive
- Activity [11]: inactive
- IC50 [4]: > 100 µM
- Activity [34]: 17.5

Compound: O=C(CCN1CCCCC1)Nc1ccc(NC(=O)c2cccc3c(=O)c4cccc(C(=O)Nc5ccc(NC(=O)CCN6CCCCC6)cc5)c4[nH]c23)cc1
- ΔTm [1]: 31 °C
- ΔTm [2]: 1.5 °C
- IC50 [3]: > 100 µM
- IC50 [4]: > 100 µM

Reference: ChEMBL document CHEMBL1155326, “Design, synthesis and evaluation of 4,5-di-substituted acridone ligands with high G-quadruplex affinity and selectivity, together with low toxicity to normal cells” (Bioorg Med Chem Lett, 2009)
